Data published in ChEMBL document CHEMBL1123606, “1,3-Diarylpyrazolo[4,5-c]- and -[5,4-c]quinolin-4-ones. 4. Synthesis and specific inhibition of benzodiazepine receptor binding” (J Med Chem, 1987).
pIC50: −log10 of the molar value.

Species on record: Bos taurus
Assay: Displacement of 3[H]Flunitrazepam from GABA-A central benzodiazepine receptor of bovine brain membranes at 3.4 uM
Format: cell membranes
Outline: (§1)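 A single-concentration screen against specific [3H]flunitrazepam (0.6 nM) binding to bovine brain membranes (0.4–0.5 mg protein). Incubation was in 50 mM Tris-HCl at 0 °C for 90 min, with compounds added in ethanol. Diazepam at 10 μM defined nonspecific binding. Bound ligand was collected by rapid glass-fibre filtration and counted by scintillation. Percent inhibition is given as means ± SEM of five determinations.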
Cn1c(=O)c2c(c(-c3ccccc3)nn2-c2ccccc2)c2ccccc21 gave an inhibition of 21%.

Target: not listed separately
Assay: Displacement of 3[H]Flunitrazepam from GABA-A central benzodiazepine receptor of bovine brain membranes
Format: cell membranes, Bos taurus
Outline: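 Bovine brain membranes (0.4–0.5 mg protein) were incubated in triplicate with 0.6 nM [3H]flunitrazepam in 50 mM Tris-HCl at 0 °C for 90 min. Displacers were added in ethanol, at seven concentrations each. Nonspecific binding was defined with 10 μM diazepam. Samples were diluted with cold buffer, filtered on glass fibre and counted by scintillation. IC50 was taken from log-probit analysis; values are means ± SEM of seven determinations.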
With Cc1cccc(-n2nc(-c3ccccc3)c3c(O)nc4ccccc4c32)c1 the pIC50 was 5.52. For Oc1nc2ccccc2c2c1c(-c1ccccc1)nn2-c1ccccc1, the pIC50 was 4.68. In the case of Oc1nc2ccccc2c2c1c(-c1ccccc1)nn2-c1cccc(Br)c1, the pIC50 was 5.82. Oc1nc2ccccc2c2c1c(-c1ccccc1)nn2-c1cccc(Cl)c1 gave a pIC50 of 5.52. With Cn1c(=O)c2c(-c3ccccc3)nn(-c3cccc(Cl)c3)c2c2ccccc21 the pIC50 was 7.15. In the case of Cc1cccc(-n2nc(-c3ccccc3)c3c(=O)n(C)c4ccccc4c32)c1, the pIC50 was 7.05. With Oc1nc2ccccc2c2c1c(-c1ccccc1)nn2-c1ccc(Cl)cc1 the pIC50 was 4.52. Cn1c(=O)c2c(-c3ccccc3)nn(-c3cccc(Br)c3)c2c2ccccc21 showed a pIC50 of 7.00. Work on CNC1=Nc2ccc(Cl)cc2C(c2ccccc2)=[N+]([O-])C1 [CHLORDIAZEPOXIDE] yielded a pIC50 of 9.10. For Cn1c(=O)c2c(-c3ccccc3)nn(-c3ccc(Cl)cc3)c2c2ccccc21, the pIC50 was 5.94. With COc1ccc(-n2nc3c4ccccc4[nH]cc-3c2=O)cc1 the pIC50 was 10.00. Cn1c(=O)c2c(-c3ccccc3)nn(-c3ccccc3)c2c2ccccc21 gave a pIC50 of 5.51. In the case of Cc1ccc(-n2nc(-c3ccccc3)c3c(O)nc4ccccc4c32)cc1, the pIC50 was 4.41. Compound O=C1C2C=Nc3ccccc3C2=NN1c1ccccc1 (stereo not given) [CGS-8216] has a pIC50 of 9.40. In the case of O=C1C2C=Nc3ccccc3C2=NN1c1ccc(Cl)cc1 (stereo not given) [CGS-9896], the pIC50 was 9.22. CN1C(=O)CN=C(c2ccccc2)c2cc(Cl)ccc21 [DIAZEPAM] gave a pIC50 of 10.60. Cc1ccc(-n2nc(-c3ccccc3)c3c(=O)n(C)c4ccccc4c32)cc1 showed a pIC50 of 5.96.

Species on record: Bos taurus
Assay: Displacement of 3[H]Flunitrazepam from GABA-A central benzodiazepine receptor of bovine brain membranes at 34 uM
Format: cell membranes
Outline: as §1
With Oc1nc2ccccc2c2c(-c3ccccc3)nn(-c3cccc(Cl)c3)c12 the inhibition was 8%. In the case of Oc1nc2ccccc2c2c(-c3ccccc3)nn(-c3ccccc3)c12, the inhibition was 10%.
